Tests used:
Format in all cases: functional
U-251 = assay: Growth inhibition of human U251 cells at 10 uM after 48 hrs by sulforhodamine B assay; conditions: U-251, 48 h, read-out: GI
Outline: (§1)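 Single-dose screen at 10 µM across the NCI 60 panel. Cells in RPMI 1640 with 5% FBS and 2 mM L-glutamine, plated at 5000–40,000/well and preincubated 24 h at 37 °C, 5% CO2. Drug in DMSO, 48 h exposure. Fixed with TCA, stained with SRB, A515 read. Percent growth is taken relative to untreated control, and inhibition is 100 minus growth.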

DU-145 = assay: Growth inhibition of human DU145 cells at 10 uM after 48 hrs by sulforhodamine B assay; conditions: DU-145, 48 h, read-out: GI
Outline: (§2)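 Single-dose NCI-60 prescreen at 10 µM for 48 h at 37 °C and 5% CO2, using cells grown in RPMI 1640 with 5% FBS and 2 mM glutamine. Protein was measured by SRB after TCA fixation: 10% final for adherent lines, 16% for suspension lines. Absorbance was read at 515 nm. Percent growth inhibition was obtained by subtracting percent growth from 100.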

BT-549 = assay: Growth inhibition of human BT549 cells at 10 uM after 48 hrs by sulforhodamine B assay; conditions: BT-549, 48 h, read-out: GI; outline: as §2
SF-295 = assay: Growth inhibition of human SF295 cells at 10 uM after 48 hrs by sulforhodamine B assay; conditions: SF-295, 48 h, read-out: GI; outline: as §1
A549 = assay: Growth inhibition of human A549/ATCC cells at 10 uM after 48 hrs by sulforhodamine B assay; conditions: A549, 48 h, read-out: GI; outline: as §2
OVCAR-4 = assay: Growth inhibition of human OVCAR4 cells at 10 uM after 48 hrs by sulforhodamine B assay; conditions: OVCAR-4, 48 h, read-out: GI; outline: as §1
UO-31 = assay: Growth inhibition of human UO31 cells at 10 uM after 48 hrs by sulforhodamine B assay; conditions: UO-31, 48 h, read-out: GI; outline: as §1
KM12 = assay: Growth inhibition of human KM12 cells at 10 uM after 48 hrs by sulforhodamine B assay; conditions: KM12, 48 h, read-out: GI; outline: as §1
[1] = Growth inhibition of human NCI-ADR-RES cells at 10 uM after 48 hrs by sulforhodamine B assay; conditions: read-out: GI; outline: as §1
UACC-257 = assay: Growth inhibition of human UACC257 cells at 10 uM after 48 hrs by sulforhodamine B assay; conditions: UACC-257, 48 h, read-out: GI; outline: as §1
HOP-62 = assay: Growth inhibition of human HOP62 cells at 10 uM after 48 hrs by sulforhodamine B assay; conditions: HOP-62, 48 h, read-out: GI
Outline: (§3)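 NCI-60 one-dose primary screen at a single 10 µM concentration. Cells in RPMI 1640 with 5% FBS, preincubated 24 h at 37 °C, 5% CO2. Drug exposure 48 h, then TCA fixation, SRB staining and absorbance at 515 nm. Percent growth calculated against time-zero and untreated control wells, then converted to percent growth inhibition.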

COLO 205 = assay: Growth inhibition of human COLO205 cells at 10 uM after 48 hrs by sulforhodamine B assay; conditions: COLO 205, 48 h, read-out: GI; outline: as §2
HCT-116 = assay: Growth inhibition of human HCT116 cells at 10 uM after 48 hrs by sulforhodamine B assay; conditions: HCT-116, 48 h, read-out: GI; outline: as §3
NCI-H522 = assay: Growth inhibition of human NCI-H522 cells at 10 uM after 48 hrs by sulforhodamine B assay; conditions: NCI-H522, 48 h, read-out: GI; outline: as §1
786-0 = assay: Growth inhibition of human 786-0 cells at 10 uM after 48 hrs by sulforhodamine B assay; conditions: 786-0, 48 h, read-out: GI; outline: as §2
[2] = Growth inhibition of human Hs 578T cells at 10 uM after 48 hrs by sulforhodamine B assay; conditions: read-out: GI; outline: as §3
NCI-H23 = assay: Growth inhibition of human NCI-H23 cells at 10 uM after 48 hrs by sulforhodamine B assay; conditions: NCI-H23, 48 h, read-out: GI; outline: as §1
MDA-MB-468 = assay: Growth inhibition of human MDA-MB-468 cells at 10 uM after 48 hrs by sulforhodamine B assay; conditions: MDA-MB-468, 48 h, read-out: GI; outline: as §1
[3] = Growth inhibition of human HCC2998 cells at 10 uM after 48 hrs by sulforhodamine B assay; conditions: HCC 2998, 48 h, read-out: GI; outline: as §3
SNB-19 = assay: Growth inhibition of human SNB19 cells at 10 uM after 48 hrs by sulforhodamine B assay; conditions: SNB-19, 48 h, read-out: GI; outline: as §1
RXF 393 = assay: Growth inhibition of human RXF393 cells at 10 uM after 48 hrs by sulforhodamine B assay; conditions: RXF 393, 48 h, read-out: GI; outline: as §1
NCI-H460 = assay: Growth inhibition of human NCI-H460 cells at 10 uM after 48 hrs by sulforhodamine B assay; conditions: NCI-H460, 48 h, read-out: GI; outline: as §1
Malme-3M = assay: Growth inhibition of human MALME-3M cells at 10 uM after 48 hrs by sulforhodamine B assay; conditions: read-out: GI; outline: as §1
SW-620 = assay: Growth inhibition of human SW620 cells at 10 uM after 48 hrs by sulforhodamine B assay; conditions: SW-620, 48 h, read-out: GI; outline: as §1
HT-29 = assay: Growth inhibition of human HT-29 cells at 10 uM after 48 hrs by sulforhodamine B assay; conditions: HT-29, 48 h, read-out: GI; outline: as §3
HL-60(TB) = assay: Growth inhibition of human HL-60(TB) cells at 10 uM after 48 hrs by sulforhodamine B assay; conditions: HL-60, 48 h, read-out: GI
Outline: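 Single-dose NCI-60 primary screen at 10 µM, 48 h exposure, SRB read-out. Growth percentage of treated versus untreated cells was recorded and given as percent inhibition by subtraction.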

SR = assay: Growth inhibition of human SR cells at 10 uM after 48 hrs by sulforhodamine B assay; conditions: read-out: GI; outline: as §1
SK-MEL-5 = assay: Growth inhibition of human SK-MEL-5 cells at 10 uM after 48 hrs by sulforhodamine B assay; conditions: SK-MEL-5, 48 h, read-out: GI; outline: as §1
IGROV-1 = assay: Growth inhibition of human IGROV1 cells at 10 uM after 48 hrs by sulforhodamine B assay; conditions: IGROV-1, 48 h, read-out: GI; outline: as §1
SK-MEL-2 = assay: Growth inhibition of human SK-MEL-2 cells at 10 uM after 48 hrs by sulforhodamine B assay; conditions: SK-MEL-2, 48 h, read-out: GI; outline: as §1
T47D = assay: Growth inhibition of human T47D cells at 10 uM after 48 hrs by sulforhodamine B assay; conditions: read-out: GI; outline: as §1
HCT-15 = assay: Growth inhibition of human HCT15 cells at 10 uM after 48 hrs by sulforhodamine B assay; conditions: HCT-15, 48 h, read-out: GI; outline: as §3
LOX IMVI = assay: Growth inhibition of human LOXIMVI cells at 10 uM after 48 hrs by sulforhodamine B assay; conditions: read-out: GI; outline: as §1

SMILES	inhibition of growth at 10 µM (DU-145) [%]	inhibition of growth at 10 µM (BT-549) [%]	inhibition of growth at 10 µM (SF-295) [%]	inhibition of growth at 10 µM (A549) [%]	inhibition of growth at 10 µM (OVCAR-4) [%]	inhibition of growth at 10 µM (UO-31) [%]	inhibition of growth at 10 µM (KM12) [%]	inhibition of growth at 10 µM [1] [%]	inhibition of growth at 10 µM (UACC-257) [%]	inhibition of growth at 10 µM (HOP-62) [%]	inhibition of growth at 10 µM (COLO 205) [%]	inhibition of growth at 10 µM (HCT-116) [%]	inhibition of growth at 10 µM (NCI-H522) [%]	inhibition of growth at 10 µM (786-0) [%]	inhibition of growth at 10 µM [2] [%]	inhibition of growth at 10 µM (NCI-H23) [%]	inhibition of growth at 10 µM (MDA-MB-468) [%]	inhibition of growth at 10 µM [3] [%]	inhibition of growth at 10 µM (SNB-19) [%]	inhibition of growth at 10 µM (RXF 393) [%]	further results
O=S(=O)(Nc1ccc(Cl)cc1)c1ccc2nc(-c3ccccc3)c(-c3ccccc3)nc2c1	24.4	77.8	40.7	41.9	30.3	29.2	38.7	55.2	17.9	12.8	26.6	59.6	50.8	66.9	37.5	26.6	76.8	37.9	31.9	98.8	inhibition of growth at 10 µM (U-251): 39.5%; inhibition of growth at 10 µM (NCI-H460): 47.1%; inhibition of growth at 10 µM (Malme-3M): 6.64%; inhibition of growth at 10 µM (SW-620): 30.3%; inhibition of growth at 10 µM (HT-29): 70.4%; inhibition of growth at 10 µM (HL-60(TB)): 66.7%; inhibition of growth at 10 µM (SR): 88.1%; inhibition of growth at 10 µM (SK-MEL-5): 74%; inhibition of growth at 10 µM (IGROV-1): 20.8%; inhibition of growth at 10 µM (SK-MEL-2): 23.9%; inhibition of growth at 10 µM (T47D): 72.1%; inhibition of growth at 10 µM (HCT-15): 44.7%; inhibition of growth at 10 µM (LOX IMVI): 38.4%
COc1ccccc1NS(=O)(=O)c1ccc2nc(-c3ccccc3)c(-c3ccccc3)nc2c1	18.9	55.1	15.9	36.5	30	22.8	8.62	41	18.9	2.12	28.9	55.7	28.8	41.5	33.2	23	56.8	19.9	41.9	70.7	inhibition of growth at 10 µM (NCI-H460): 45.5%; inhibition of growth at 10 µM (Malme-3M): 1.87%; inhibition of growth at 10 µM (SW-620): 21.5%; inhibition of growth at 10 µM (HT-29): 63.9%; inhibition of growth at 10 µM (HL-60(TB)): 60.7%; inhibition of growth at 10 µM (SR): 81.9%; inhibition of growth at 10 µM (SK-MEL-5): 61.4%; inhibition of growth at 10 µM (IGROV-1): 11.8%; inhibition of growth at 10 µM (SK-MEL-2): 25%; inhibition of growth at 10 µM (T47D): 63.9%; inhibition of growth at 10 µM (HCT-15): 44.7%; inhibition of growth at 10 µM (LOX IMVI): 23.3%

Source: ChEMBL document CHEMBL2407075, “Sulphonamido-quinoxalines: search for anticancer agent” (Eur J Med Chem, 2013)
